Source: PubChem (SRMLSC)
This excerpt belongs to a sample that is enriched for hits.
HUVEC inhibit: human endothelial cell proliferation inhibition; viability, % at 10 µM (by protocol); hit rate 1.1% among 86,000; AID 648; HUVEC proliferation, CellTiter-Glo luminescence, 72 h; active compounds read low;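 active = viability at or below 30%; inactive = viability above 30%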;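 also: 100% = median luminescence of DMSO-only cell control wells on each plate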
H69AR growth 86K: growth inhibitors of human H69AR lung tumor cells. H69AR lung tumor viability, ATP luminescence, 72 h; active compounds read low. hit rate 6% among 85,000. viability, % at 10 µM;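 active = viability at or below 40%; inactive = viability above 40%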;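 also: multidrug resistant small cell line overexpressing MRP-1 efflux transporter; 100% = mean luminescence of untreated control wells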
Lung fibro prol: blocks proliferation of human lung fibroblasts; hit rate 1.1% among 85,000; LL 47 human lung fibroblast viability, ATP luminescence; active compounds read low; AID 719; viability, % at 10 µM;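 active = viability at or below 50% in the single dose screen; inactive = viability above 50%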;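 also: compound exposure lasted 72 h before the ATP readout; 100% = median luminescence of untreated cell-only wells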
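Material: human lung fibroblast line LL 47, low passage; Evaluation: viability percentage against median untreated-cell control; Buffer or medium: 15% FBS in IMEM; Incubation: 72 h compound exposure at 37 °C after overnight plating; Dosing: 0.1% DMSO in all compound wells; Measured by: CellTiter-Glo luminescence.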
HCT116 bCat-KO: beta-catenin-lacking colon tumor cell growth suppression; HCT116 beta-catenin knockout viability, CellTiter-Glo, 60 h; active compounds read low; viability, % at 10 µM; AID 818; hit rate 1.5% among 140,000;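 active = viability at or under a set limit, the compound median less 4 SD, cut at about 6% in these data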;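 also: 0% = Hyamine 1622 control at 20 µM and 100% = untreated cell control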
HCT116 PTEN-null: suppresses growth of cells with PTEN deletion. HCT116 PTEN-null viability, CellTiter-Glo, 60 h; active compounds read low. viability, % at 10 µM. hit rate 1.2% among 140,000. AID 827;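 active = viability at or below a set limit, 4 SD under the median of all tested compounds, cut at about 3.7% in these data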;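 also: PTEN knockout HCT116 line with beta catenin targeted HCT116 as companion control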
* hit, by the source's call; x = no result shown.

SMILES | HUVEC inhibit | H69AR growth 86K | Lung fibro prol | HCT116 bCat-KO | HCT116 PTEN-null
Clc1ccc2c(c1)C(N1CCNCC1)Cc1ccccc1S2 (configuration not stated) | 2.3* | 2.0* | 2.4* | 1.5* | 1.7*
CC(C)(C)CC(C)(C)c1ccc(O)c(CN2CCN(CCC#N)CC2)c1 | 97 | 5.8* | 94 | 62 | 67
Cn1c(=O)c(C(=O)Nc2ncccc2O)c(O)c2ccccc21 | 98 | 86 | 99 | 82 | 94
Cc1ccccc1-n1nc(C(=O)c2cccs2)cc(-c2nc3ccccc3[nH]2)c1=N | 71 | 38* | 78 | 54 | 50
NC(=O)c1c(NC(=O)C2CCCO2)sc2c1CCCC2 (configuration not stated) | x | x | x | 94 | 111
O=C(COC(=O)C1CC(O)CN1S(=O)(=O)c1ccc(Cl)cc1)c1cccc(Cl)c1 (configuration not stated) | x | x | x | 86 | 90
Cc1cccc(N2CCN(C3=NC(=O)C(Cc4ccccc4)S3)CC2)c1 (configuration not stated) | x | x | x | 88 | 79
CCN(CC)c1ccc(Nc2nc(N3CCOCC3)c3ccccc3n2)cc1 | 81 | 32* | 88 | 14 | 21
COc1cccc([C@@H]2Oc3ccc(Br)cc3C(=O)[C@H]2OC(=O)NC2CCCC2)c1 | x | x | x | 91 | 91
CCSc1nnc(NC(=O)c2ccccn2)s1 | 45 | 18* | x | 11 | 7
CC(=O)Nc1ccc(N2C(C(C)=O)=NN(c3ccc(Cl)cc3)C2c2sccc2C)cc1 (configuration not stated) | 54 | 38* | 94 | 85 | 90
COc1ccc(/C=N\NC(=O)c2nn(C)cc2Cl)cc1CN1CCOCC1 | x | x | x | 94 | 95
O=C(c1ccccc1)c1nc[nH]c1C(=O)Nc1ccccc1 | 86 | 24* | 71 | 25 | 25
COc1ccc(C(=O)Oc2ccc(F)cc2C(=O)/C=C/c2ccc(OC)c(OC)c2)cc1 | x | x | x | 98 | 101
C=C(C(=O)c1ccccc1)C(CC(=O)c1ccccc1)c1ccccc1 (configuration not stated) | x | x | x | 4.8* | 3.1*
O=C(COC(=O)/C=C/C(=O)OCC(=O)NC12CC3CC(CC(C3)C1)C2)NC12CC3CC(CC(C3)C1)C2 | x | x | x | 88 | 92
CCC(C)(C)n1nnnc1C(c1ccc(O)c(OC)c1)N1CCN(c2nc3ccccc3s2)CC1 (configuration not stated) | 93 | 14* | 94 | 66 | 83
Cc1ccc2[nH]c3c(N4CCN(Cc5ccccc5)CC4)ncnc3c2c1 | 14* | 71 | 77 | 22 | 25
CCCSc1nsc(NC(=O)C(c2ccccc2)c2ccccc2)n1 | 68 | 18* | 87 | 14 | 8
COc1ccc(Nc2nc(N3CCCCC3)nc(N3CCCCC3)n2)c(OC)c1 | 96 | 86 | 94 | x | x
Oc1c(C(Nc2nc3ccccc3s2)c2ccco2)ccc2cccnc12 (configuration not stated) | 4.5* | 44 | 17* | 13 | 15
Cc1cc(-c2ccccc2)nc2cc(C(=O)N(Cc3ccccc3)Cc3ccccc3)nn12 | 26* | 40* | 99 | 62 | 61
CCCC(=O)Nc1nnc(SCC(=O)NCc2ccco2)s1 | x | x | x | 94 | 92
O=C1CCCN1c1ccc(S(=O)(=O)NCCOc2ccccc2)cc1 | 114 | 102 | 103 | 65 | 81
Cc1[nH]c(=O)c(C(=O)/C=C/c2ccccc2F)c2c1CCCC2 | x | x | x | 3.9* | 3.4*
SMILES | HUVEC inhibit | H69AR growth 86K | Lung fibro prol | HCT116 bCat-KO | HCT116 PTEN-null
C=CCOc1ccc(C2OC34CCCCC3C(C#N)(C#N)C2(C#N)C(=N)O4)cc1 (configuration not stated) | 77 | 13* | 89 | 103 | 113
Cc1ccc(Cn2nnc3c(=O)[nH]c(C4CCN(S(=O)(=O)c5cc(C)ccc5C)CC4)nc32)cc1 | 63 | 32* | 100 | 71 | 71
CCCCC1(CC(=O)OCC)C(=O)N(c2ccccc2)N(c2ccccc2)C1=O | x | x | x | 89 | 80
O=C(OCCN1C(=O)c2cccc3c(N4CCOCC4)ccc(c23)C1=O)c1ccccc1Cl | x | x | x | 5.3* | 5
Cc1ccc2c(c1)cc(CN(Cc1cccnc1)C(=O)NCc1ccccc1)c1nnnn12 | 87 | 90 | 97 | 81 | 80
O=c1c2ccccc2nc2ccc(NCc3ccco3)nn12 | 85 | 39* | 88 | 65 | 68
Cc1ccc(S(=O)(=O)N2CCC(=O)N(C(COCc3cccc(C(F)(F)F)c3)Cc3ccccc3)CC2)cc1 (configuration not stated) | x | x | x | 78 | 75
CCOC(=O)c1ccc(NC(=O)CN2C(=O)CCC2=O)cc1 | 95 | 117 | 97 | 97 | 98
Cc1ccc(O)c(C(=O)CC(=O)c2cccc(F)c2)c1 | 15* | 13* | 70 | 38 | 40
Cc1ccc(OCC(=O)Sc2ccc(C)cc2)cc1 | 69 | 17* | 97 | 86 | 92
COc1cccc(-c2nc(CS(=O)(=O)CC(=O)Nc3c(C)cccc3C)c(C)o2)c1 | 79 | 14* | 92 | 96 | 100
Cc1ccc(C(=O)Nc2nc(C)c(C(=O)Nc3ccc4c(c3)CCC4)s2)cc1 | x | x | x | 14 | 15
N#CCCN1CCN(Cc2cc(-c3ccccc3)ccc2O)CC1 | 95 | 81 | 98 | 84 | 87
COc1ccc(C(NC(C)=O)c2ccc3cccnc3c2O)c(OC)c1 (configuration not stated) | 2.4* | 0.9* | 15* | 3.7* | 2.5*
Cc1ccc2nc(NC(=O)c3ccc(S(=O)(=O)N4CCCc5ccccc54)cc3)sc2c1 | x | x | x | 57 | 60
CCC(=O)N1CCN(c2cc3c(cc2F)c(=O)c(C(=O)O)cn3CC)CC1 | 96 | 100 | 101 | x | x
CC(C)Oc1ccc(/C=N/NC(N)=S)cc1 | x | x | x | 39 | 32
O=C(Cn1c(SCC(=O)N2CCc3ccccc3C2)nc2ccccc21)NC1CCCC1 | 79 | 100 | 94 | 89 | 99
CC(=O)N(c1nc(CCl)cs1)c1c(C)cc(C)cc1C | x | x | x | 98 | 92
CN(/C(=N\S(=O)(=O)c1ccccc1)C(F)(F)F)c1ccccc1 | x | x | x | 108 | 106
O=C(CSc1nnc(SCc2ccc(Cl)cc2)s1)N/N=C/c1c(Cl)cccc1Cl | x | x | x | 103 | 103
O=c1c2ccccc2nc(SCc2nnc(-c3ccccc3)o2)n1-c1ccccc1 | 91 | 86 | 92 | x | x
COc1ccc(NC(=O)C(CC(C)C)NC(=O)c2ccccc2C)cn1 (configuration not stated) | 88 | 91 | x | 95 | 99
CCc1nc2cc([N+](=O)[O-])c([N+](=O)[O-])cc2[nH]1 | x | x | x | 91 | 89
CCn1cc(C(=O)OCC(=O)NCc2ccc3c(c2)OCO3)c(=O)c2ccc(C)nc21 | 91 | 11* | 106 | 92 | 86
Fc1ccc(/C=C2\CCCC3=C2Nc2ncnn2C3c2ccc(F)cc2)cc1 (configuration not stated) | 37 | 22* | 56 | 2.0* | 1.8*
O=C(Cc1sc(-c2ccccc2Cl)nc1-c1ccccc1)Nc1ccc(F)cc1 | 79 | 11* | 45* | 79 | 85
Cc1ccc(-n2c(SCC(=O)Nc3ccc4c(c3)OCO4)nnc2-c2cccs2)cc1 | 67 | 9.2* | 33* | 102 | 98
CCn1cc(C=C2C(=O)c3ccccc3C2=O)c2ccccc21 | x | x | x | 92 | 87
Cc1ccc(S(=O)(=O)NCC(=O)OCC(=O)c2c(N)n(C)c(=O)n(C)c2=O)cc1 | x | x | x | 96 | 98
